Measurements from ChEMBL document CHEMBL2040713, “Finger-loop inhibitors of the HCV NS5b polymerase. Part 1: Discovery and optimization of novel 1,6- and 2,6-macrocyclic indole series” (Bioorg Med Chem Lett, 2012).

Columns and labels:
[1] = Inhibition of purified HCV NS5B Cdelta21 polymerase; parameters: species or system Hepacivirus hominis
Hepatitis C virus = test: Antiviral activity against HCV infected in human […] cells assessed as inhibition of viral RNA replication; type: functional, organism-based, Hepacivirus hominis
Method in brief: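 Replicon assay: subgenomic HCV RNA replication in Huh-7 cells carrying a bicistronic expression construct. Inhibition expressed as EC50.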

[2] = Volume of distribution at steady state in Sprague-Dawley rat at 2 mg/kg, iv and 10 mg/kg, po; type: ADME, organism-based; details: in vivo, read-out: Vdss
Method in brief: (§1)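 Sprague–Dawley rats, single dose. IV arm at 2 mg/kg in PEG400/saline (70:30), with plasma kinetics determined. Oral arm at 10 mg/kg in PEG400 containing 2% Vitamin E TPGS, compared against the iv data.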

[3] = Drug metabolism in human liver microsomes at 5 uM after 15 mins; type: ADME, Microsome; details: read-out: Drug metabolism
[4] = Drug level in Sprague-Dawley rat liver at 2 mg/kg, iv and 10 mg/kg, po after 7 hrs; type: ADME, organism-based; details: read-out: Drug uptake
Method in brief: (§2)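 Sprague–Dawley rats given 2 mg/kg iv in PEG400/saline (70:30) or 10 mg/kg po in PEG400 with 2% Vitamin E TPGS. Liver concentration (ng/g) measured 7 h post dose. Liver-to-plasma ratio taken at the same time.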

[5] = Half life in Sprague-Dawley rat at 2 mg/kg, iv and 10 mg/kg, po; type: ADME, organism-based; details: in vivo; method in brief: as §1
[6] = Ratio of drug level in liver to plasma in Sprague-Dawley rat at 2 mg/kg, iv and 10 mg/kg, po after 7 hrs; type: ADME, organism-based; method in brief: as §2
[7] = Oral bioavailability in Sprague-Dawley rat at 10 mg/kg; type: ADME, organism-based; details: in vivo; method in brief: as §1
[8] = Drug metabolism in rat liver microsomes at 5 uM after 15 mins; type: ADME, Microsome; details: read-out: Drug metabolism
[9] = Clearance in Sprague-Dawley rat at 2 mg/kg, iv and 10 mg/kg, po; type: ADME, organism-based; details: in vivo; method in brief: as §1
Liver microsomes = test: Metabolic stability in human liver microsomes assessed as glutathione conjugates formation at 40 uM in presence of glutathione; type: ADME, Microsome
Method in brief: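 Human liver microsomes (1 mg/mL protein) in 100 mM KPi, pH 7.4, with 5 mM MgCl2, 1 mM EDTA and 2 mM NADPH. Trapping agent was 2 mM GSH, or a GSH/stable-label GSH mix (1 mM/1 mM). Compound at 40 µM final, added from a 20 mM stock. Read-out was glutathione conjugate formation.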

[10] = Efflux ratio of compound permeability in human Caco2 cells; type: ADME, cell-based; details: Caco-2
[11] = Apparent permeability from apical to basolateral side of human Caco2 cells; type: ADME, cell-based; details: Caco-2

| SMILES | IC50 [1] | EC50 (Hepatitis C virus) | metabolised at 0.25 h, 5 µM [3] | metabolised at 0.25 h, 5 µM [8] | other results |
| --- | --- | --- | --- | --- | --- |
| COc1ccc(-c2c(C3CCCCC3)c3ccc4cc3n2CC(=O)NCCN(C)CCNS(=O)(=O)NC4=O)cc1 | 440 nM | 3470 nM |  |  |  |
| COc1ccc(-c2c(C3CCCCC3)c3ccc4cc3n2CC(=O)NN(C)CCN2CCN(CC2)S(=O)(=O)NC4=O)cc1 |  | 3500 nM |  |  |  |
| COc1ccc(-c2c(C3CCCCC3)c3ccc4cc3n2CC(=O)NCCCCCN(C)S(=O)(=O)NC4=O)cc1 |  | 350 nM |  |  |  |
| CN1CCCCN(C)S(=O)(=O)NC(=O)c2ccc3c(C4CCCCC4)c(-c4ccc(Cl)cc4)n(c3c2)CC1=O |  | 530 nM |  |  |  |
| CN1CCCCNC(=O)COc2ccccc2-c2c(C3CCCCC3)c3ccc(cc3n2C)C(=O)NS1(=O)=O | 1900 nM | 7560 nM |  |  |  |
| CN1CCCCN(C)S(=O)(=O)NC(=O)c2ccc3c(C4CCCCC4)c(n(C)c3c2)-c2ccccc2OCC1=O | 97 nM | 310 nM | 92% | 60% | Vd [2]: 2.6 L/kg; concentration at 7 h [4]: 1520 ng/g; half-life [5]: 18 min; Kp at 7 h [6]: 99; bioavailability [7]: 9%; clearance [9]: 128 mL/min/kg |
| COc1ccc2c(c1)OCC(=O)N(C)CCCCN(C)S(=O)(=O)NC(=O)c1ccc3c(C4CCCCC4)c-2n(C)c3c1 | 54 nM | 170 nM | 96% | 64% |  |
| CN1CCN2CCN(CC2)C(=O)COc2ccccc2-c2c(C3CCCCC3)c3ccc(cc3n2C)C(=O)NS1(=O)=O | 140 nM | 240 nM | 56% | 35% |  |
| O=C1Cn2c(-c3ccoc3)c(C3CCCCC3)c3ccc(cc32)C(=O)NCCCCCCN1 | 9500 nM | 4300 nM | > 95% | > 95% |  |
| O=C1Cn2c(-c3ccoc3)c(C3CCCCC3)c3ccc(cc32)C(=O)NCC/C=C/CCCN1 |  | 2600 nM | > 95% | > 95% |  |
| CN1C/C=C/CCNC(=O)Cn2c(-c3ccoc3)c(C3CCCCC3)c3ccc(cc32)C(=O)NS1(=O)=O |  | 720 nM |  |  |  |
| CN1CCCCCNC(=O)Cn2c(-c3ccoc3)c(C3CCCCC3)c3ccc(cc32)C(=O)NS1(=O)=O |  | 790 nM | 67% | 63% | Vd [2]: 2.4 L/kg; concentration at 7 h [4]: 3740 ng/g; half-life [5]: 24 min; Kp at 7 h [6]: 150; bioavailability [7]: 40%; clearance [9]: 123 mL/min/kg |

Continued by falling EC50 (Hepatitis C virus), values first:

| IC50 [1] | EC50 (Hepatitis C virus) | metabolised at 0.25 h, 5 µM [3] | metabolised at 0.25 h, 5 µM [8] | SMILES | other results |
| --- | --- | --- | --- | --- | --- |
| 1490 nM | 15700 nM | 74% | 40% | CN1CCOCCN(C)S(=O)(=O)NC(=O)c2ccc3c(C4CCCCC4)c(n(C4CCCC4)c3c2)-c2ccccc2OCC1=O |  |
| 1660 nM | 11900 nM | 64% | 35% | CC(C)n1c2c(C3CCCCC3)c3ccc(cc31)C(=O)NS(=O)(=O)N(C)CCOCCN(C)C(=O)COc1ccccc1-2 |  |
|  | 7500 nM |  |  | O=C1Cn2c(-c3ccoc3)c(C3CCCCC3)c3ccc(cc32)C(=O)NS(=O)(=O)C/C=C/CCN1 | efflux ratio [10]: > 25; Papp A→B [11]: < 1 ×10⁻⁶ cm/s |
| 2200 nM | 3400 nM | > 95% | > 95% | O=C1Cn2c(-c3ccoc3)c(C3CCCCC3)c3ccc(cc32)C(=O)NCC/C=C/CCN1 |  |
| 180 nM | 1760 nM |  |  | COc1ccc(-c2c(C3CCCCC3)c3ccc4cc3n2CC(=O)NCCCCN(C)S(=O)(=O)NC4=O)cc1 |  |
| 110 nM | 1580 nM |  |  | CN1CCCCNC(=O)Cn2c(-c3ccoc3)c(C3CCCCC3)c3ccc(cc32)C(=O)NS1(=O)=O |  |
| 88 nM | 680 nM | 59% | 56% | CN1CCCCCNC(=O)COc2ccc(F)cc2-c2c(C3CCCCC3)c3ccc(cc3n2C)C(=O)NS1(=O)=O |  |
| 190 nM | 590 nM |  |  | CN1CCCCCNC(=O)Cn2c(-c3ccc(Cl)cc3)c(C3CCCCC3)c3ccc(cc32)C(=O)NS1(=O)=O |  |
| 110 nM | 460 nM | 81% | 58% | CN1CCCCCNC(=O)COc2cc(F)ccc2-c2c(C3CCCCC3)c3ccc(cc3n2C)C(=O)NS1(=O)=O |  |
|  | 430 nM |  |  | CN1CCCCCNC(=O)Cn2c(-c3ccccc3)c(C3CCCCC3)c3ccc(cc32)C(=O)NS1(=O)=O |  |
| 110 nM | 190 nM | 65% | 50% | CN1CCOCCN(C)S(=O)(=O)NC(=O)c2ccc3c(C4CCCCC4)c(n(C)c3c2)-c2ccccc2OCC1=O | Vd [2]: 7 L/kg; concentration at 7 h [4]: 1720 ng/g; Stability (Liver microsomes): Stable; half-life [5]: 60 min; Kp at 7 h [6]: 64; bioavailability [7]: 14%; clearance [9]: 115 mL/min/kg |
| 33 nM | 180 nM | 71% | 44% | CN1CCCCCNC(=O)COc2ccccc2-c2c(C3CCCCC3)c3ccc(cc3n2C)C(=O)NS1(=O)=O |  |
| 56 nM | 150 nM | 69% | 52% | COc1ccc2c(c1)OCC(=O)N(C)CCOCCN(C)S(=O)(=O)NC(=O)c1ccc3c(C4CCCCC4)c-2n(C)c3c1 |  |
